According to ChEMBL document CHEMBL1799960, “Diadenosine 5',5''-(boranated)polyphosphonate analogues as selective nucleotide pyrophosphatase/phosphodiesterase inhibitors” (J Med Chem, 2010):
pKi: −log10 of the molar value. The source made the active and inactive calls. The rule behind the calls is not given here.

What was measured:
[1] = target: T1, Ectonucleotide pyrophosphatase/phosphodiesterase family member 3 (Homo sapiens) (UniProt O14638); experiment: Activity of human NPP3 expressed in COS7 cells assessed as production of p-nitrophenol using Ap5A as the substrate at 100 uM after 30 mins by malachite green reagent method; assay type: cell-based; details: COS-7
T1 sequence (whole entry): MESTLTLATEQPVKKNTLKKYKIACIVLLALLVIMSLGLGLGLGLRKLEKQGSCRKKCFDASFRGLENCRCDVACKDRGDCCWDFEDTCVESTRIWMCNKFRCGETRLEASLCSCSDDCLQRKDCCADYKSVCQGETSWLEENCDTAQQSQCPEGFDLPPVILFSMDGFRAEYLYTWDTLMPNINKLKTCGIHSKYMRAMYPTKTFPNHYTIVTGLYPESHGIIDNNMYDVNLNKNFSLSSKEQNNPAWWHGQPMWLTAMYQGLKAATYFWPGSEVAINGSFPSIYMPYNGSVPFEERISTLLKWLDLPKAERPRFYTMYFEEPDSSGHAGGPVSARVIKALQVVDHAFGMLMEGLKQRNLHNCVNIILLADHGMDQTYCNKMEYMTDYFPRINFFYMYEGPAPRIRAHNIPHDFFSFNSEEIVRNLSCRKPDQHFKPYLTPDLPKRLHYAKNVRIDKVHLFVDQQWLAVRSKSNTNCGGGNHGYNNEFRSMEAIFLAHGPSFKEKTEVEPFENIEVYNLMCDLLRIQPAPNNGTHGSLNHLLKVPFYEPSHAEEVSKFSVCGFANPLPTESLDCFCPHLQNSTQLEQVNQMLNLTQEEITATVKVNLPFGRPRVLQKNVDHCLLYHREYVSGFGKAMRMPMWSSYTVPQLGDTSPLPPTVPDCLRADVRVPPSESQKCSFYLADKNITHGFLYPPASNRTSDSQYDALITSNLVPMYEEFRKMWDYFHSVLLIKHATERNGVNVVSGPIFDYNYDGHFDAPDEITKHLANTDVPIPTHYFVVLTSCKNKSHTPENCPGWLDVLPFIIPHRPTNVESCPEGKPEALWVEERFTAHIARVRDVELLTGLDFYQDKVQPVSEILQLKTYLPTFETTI

[2] = target: T2, Ectonucleoside triphosphate diphosphohydrolase 2 (Homo sapiens) (UniProt Q9Y5L3); experiment: Inhibition of human NTPDase2 expressed in COS7 cells assessed as amount of inorganic phosphate released using ATP as the substrate at 100 uM after 15 mins by malachite green reagent method; assay type: cell-based; details: COS-7
T2 sequence (whole entry): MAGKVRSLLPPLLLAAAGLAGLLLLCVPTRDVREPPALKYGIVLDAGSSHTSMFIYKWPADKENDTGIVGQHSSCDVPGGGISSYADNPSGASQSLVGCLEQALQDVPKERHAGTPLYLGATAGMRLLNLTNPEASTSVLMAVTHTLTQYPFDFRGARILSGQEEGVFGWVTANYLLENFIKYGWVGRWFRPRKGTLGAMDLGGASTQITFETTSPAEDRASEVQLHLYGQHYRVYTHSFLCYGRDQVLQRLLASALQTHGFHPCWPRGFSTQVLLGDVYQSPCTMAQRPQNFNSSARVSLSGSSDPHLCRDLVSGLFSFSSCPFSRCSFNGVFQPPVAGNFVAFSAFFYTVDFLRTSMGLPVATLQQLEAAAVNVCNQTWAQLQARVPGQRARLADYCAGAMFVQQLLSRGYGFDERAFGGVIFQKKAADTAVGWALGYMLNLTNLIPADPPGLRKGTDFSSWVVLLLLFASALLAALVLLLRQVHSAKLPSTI
Procedure, shortened: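 Protein extracts of transfected COS-7 cells (ecto-5'-nucleotidase: 100 μM AMP substrate; NTPDases: 100 μM ATP) were preincubated 3 min at 37 °C in Tris-Ringer pH 7.3 with inhibitor at 100 μM final. After 15 min, malachite green stop; Pi read at 630 nm. Activity given as % of substrate-only control. Mean ± SD of three experiments in triplicate.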

[3] = target: T3, Ectonucleotide pyrophosphatase/phosphodiesterase family member 1 (Homo sapiens) (UniProt P22413); experiment: Inhibition of human NPP1 expressed in COS7 cells assessed as production of p-nitrophenol using pnp-TMP as the substrate at 100 uM after 15 mins […]; assay type: cell-based; details: COS-7
T3 sequence (whole entry): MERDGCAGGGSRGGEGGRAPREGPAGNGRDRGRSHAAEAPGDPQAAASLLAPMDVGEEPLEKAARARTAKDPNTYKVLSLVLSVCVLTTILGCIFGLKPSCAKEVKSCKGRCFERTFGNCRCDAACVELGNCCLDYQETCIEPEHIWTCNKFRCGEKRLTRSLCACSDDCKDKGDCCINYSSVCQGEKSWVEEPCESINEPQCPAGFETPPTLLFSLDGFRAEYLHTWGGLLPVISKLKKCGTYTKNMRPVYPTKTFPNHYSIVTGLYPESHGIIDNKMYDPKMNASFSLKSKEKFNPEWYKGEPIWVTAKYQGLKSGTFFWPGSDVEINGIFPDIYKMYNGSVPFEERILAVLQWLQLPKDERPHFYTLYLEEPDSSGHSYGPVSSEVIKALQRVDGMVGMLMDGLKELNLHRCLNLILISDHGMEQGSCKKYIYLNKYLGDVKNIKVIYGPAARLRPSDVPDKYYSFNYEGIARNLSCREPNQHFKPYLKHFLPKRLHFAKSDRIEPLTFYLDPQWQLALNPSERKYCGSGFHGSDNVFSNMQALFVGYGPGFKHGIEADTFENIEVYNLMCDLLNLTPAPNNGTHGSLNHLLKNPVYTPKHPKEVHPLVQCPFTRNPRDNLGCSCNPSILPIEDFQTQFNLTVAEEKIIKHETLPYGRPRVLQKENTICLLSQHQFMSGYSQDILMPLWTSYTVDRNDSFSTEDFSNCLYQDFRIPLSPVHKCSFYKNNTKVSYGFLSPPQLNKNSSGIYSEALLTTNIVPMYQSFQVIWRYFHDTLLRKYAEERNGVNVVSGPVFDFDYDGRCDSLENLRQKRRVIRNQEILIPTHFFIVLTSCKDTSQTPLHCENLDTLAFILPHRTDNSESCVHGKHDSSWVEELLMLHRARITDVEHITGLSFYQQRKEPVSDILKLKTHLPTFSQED
Procedure, shortened: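 Human NPP1, NPP2 (membrane lysate or conditioned medium for the secreted form) or NPP3 from transfected COS-7 cells, preincubated 3 min at 37 °C in 50 mM Tris pH 8.5 buffer with CaCl2, NaCl and KCl. Substrate and inhibitor both at 100 μM final. pnp-TMP: p-nitrophenol read at 405 nm at 15 min. ATP or Ap5A: stopped at 30 min with perchloric acid, then HPLC. Results as % residual activity versus control; three to six experiments in triplicate.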

[4] = target: T4, Ectonucleotide pyrophosphatase/phosphodiesterase family member 1 (Homo sapiens, UniProt P22413); experiment: Inhibition of human NPP1 expressed in COS7 cells assessed as enzyme-substrate-inhibitor dissociation constant using pnp-TMP as the substrate after 15 mins […]; assay type: cell-based, COS-7
T4 sequence (P22413 whole entry): T3 sequence (whole entry)

[5] = target: 5'-nucleotidase (Homo sapiens) (UniProt P21589); experiment: Inhibition of human Ecto-5'-nucleotidase expressed in COS7 cells assessed as amount of inorganic phosphate released using AMP as the substrate at 100 uM after 15 mins by malachite green reagent method; details: COS-7
Sequence of 5'-nucleotidase (Homo sapiens) (P21589 whole entry): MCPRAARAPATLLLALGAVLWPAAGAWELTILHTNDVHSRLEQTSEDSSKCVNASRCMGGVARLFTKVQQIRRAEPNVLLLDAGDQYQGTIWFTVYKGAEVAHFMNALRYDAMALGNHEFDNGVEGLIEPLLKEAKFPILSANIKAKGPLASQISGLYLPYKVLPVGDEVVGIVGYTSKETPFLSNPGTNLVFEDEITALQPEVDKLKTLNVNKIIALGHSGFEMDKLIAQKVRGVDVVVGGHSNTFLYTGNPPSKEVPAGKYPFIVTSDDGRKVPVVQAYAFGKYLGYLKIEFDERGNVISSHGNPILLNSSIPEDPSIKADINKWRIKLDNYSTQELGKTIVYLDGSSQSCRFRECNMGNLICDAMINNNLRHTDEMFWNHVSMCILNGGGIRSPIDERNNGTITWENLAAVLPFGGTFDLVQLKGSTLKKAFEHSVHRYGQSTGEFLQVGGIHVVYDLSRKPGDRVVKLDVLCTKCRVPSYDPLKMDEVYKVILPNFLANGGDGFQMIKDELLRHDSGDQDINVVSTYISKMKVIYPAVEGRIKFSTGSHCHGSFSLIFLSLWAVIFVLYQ

BP(=O)(OP(=O)(O)CP(=O)(O)OC[C@H]1O[C@@H](n2cnc3c(N)ncnc32)C[C@@H]1O)OP(=O)(O)CP(=O)(O)OC[C@H]1O[C@@H](n2cnc3c(N)ncnc32)C[C@@H]1O
Activity [1]: 5.5%
inhibition [2]: 10%
inhibition [3]: > 90%
pKi [4]: 3.84
inhibition [5]: inactive

Nc1ncnc2c1ncn2[C@@H]1O[C@H](COP(=O)(O)CP(=O)(O)OP(=O)(O)CP(=O)(O)OC[C@H]2O[C@@H](n3cnc4c(N)ncnc43)[C@H](O)[C@@H]2O)[C@@H](O)[C@H]1O
Activity [1]: 11%
inhibition [2]: 10%
inhibition [3]: > 90%
pKi [4]: 3.83
inhibition [5]: 90%

BP(=O)(OP(=O)(O)CP(=O)(O)OC[C@H]1O[C@@H](n2cnc3c(N)ncnc32)[C@H](O)[C@@H]1O)OP(=O)(O)CP(=O)(O)OC[C@H]1O[C@@H](n2cnc3c(N)ncnc32)[C@H](O)[C@@H]1O
Activity [1]: 12%
inhibition [2]: 10%
inhibition [3]: > 90%
pKi [4]: 4.51
inhibition [5]: inactive

Nc1ncnc2c1ncn2[C@H]1C[C@H](O)[C@@H](COP(=O)(O)CP(=O)(O)OP(=O)(O)CP(=O)(O)OC[C@H]2O[C@@H](n3cnc4c(N)ncnc43)C[C@@H]2O)O1
Activity [1]: 5.5%
inhibition [2]: 10%
inhibition [3]: > 90%
pKi [4]: 4.10
inhibition [5]: 80%
